Screening results: PubChem, Broad Institute
Shown are actives, neighbours in structure and some others; about 2.5% of the full set was active somewhere.
AF4-AF9 inh – blocks AF4 peptide binding to human AF9. inhibition, % at 10 µM. actives 0.47% (n = 350,000). P42568. AlphaScreen, biotin-AF4 peptide binding to FLAG-AF9. AID 651704;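 active = every replicate reaching a set inhibition limit, whatever the replicate mean, cut at about 25% in these data; inconclusive = mean inhibition reaches that limit but some replicates miss it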;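 also: 0% = plate neutral control median and 100% = total signal loss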
Target sequence (P42568 whole entry, looked up): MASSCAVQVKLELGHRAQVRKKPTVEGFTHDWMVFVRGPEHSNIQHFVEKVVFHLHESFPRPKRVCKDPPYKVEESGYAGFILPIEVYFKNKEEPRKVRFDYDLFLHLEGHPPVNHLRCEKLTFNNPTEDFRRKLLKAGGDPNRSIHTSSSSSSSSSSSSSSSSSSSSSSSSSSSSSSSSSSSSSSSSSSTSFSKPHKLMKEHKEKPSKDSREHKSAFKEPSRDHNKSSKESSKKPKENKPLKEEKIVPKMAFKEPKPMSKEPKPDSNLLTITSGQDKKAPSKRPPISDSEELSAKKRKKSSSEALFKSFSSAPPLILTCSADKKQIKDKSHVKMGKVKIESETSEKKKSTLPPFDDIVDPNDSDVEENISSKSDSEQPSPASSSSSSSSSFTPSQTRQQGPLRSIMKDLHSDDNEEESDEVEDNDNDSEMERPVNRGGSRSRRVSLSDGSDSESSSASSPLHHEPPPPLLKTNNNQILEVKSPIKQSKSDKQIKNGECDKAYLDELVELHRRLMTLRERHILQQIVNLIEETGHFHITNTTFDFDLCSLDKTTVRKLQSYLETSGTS
FN deposit inh – fibronectin deposition inhibition; AH1F fibroblasts, Alexa488-fibronectin deposition fluorescence, overnight; inhibition, % at 12.6 µM; actives 0.086% (n = 350,000); AID 743247;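 active = mean inhibition across replicates of 30% or more, regardless of how many single replicates reach that level; inconclusive = mean under 30% yet at least half of replicates reach 30%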;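 also: positive control wells lacked labelled fibronectin entirely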
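Assay system: AH1F fibroblast monolayer, labelled fibronectin deposition. Amount: 10000 cells per well. Also added: labelled fibronectin 24 nM. Compound: single-point pinned compound. Incubation: cell attachment 1 h, compound and FN exposure overnight. Detection: fluorescence after three HBSS washes, excitation 485 nm, emission 525 nm. Read-out: inhibition of fibronectin deposition signal.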
EWS-Fli inh – blocks EWS/Fli oncoprotein-driven transcription. A673 NR0B1-luciferase reporter, viability-normalised. inhibition, % at 12.6 µM. actives 0.67% (n = 350,000). AID 651661;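 active = mean inhibition of at least 50% after viability correction, with every replicate also passing that limit; inconclusive = mean reaches 50% but only one of two replicates passes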;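 also: firefly luciferase signal divided by Alamar Blue viability fluorescence both relative to DMSO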
PAX8 reporter – lowers PAX8-driven luciferase in RMG-I cells | RMG-I TPO-luciferase reporter, SteadyGlo, 24 h | inhibition, % at 12.6 µM | actives 1.2% (n = 360,000);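 active = mean replicate inhibition at least 60% with every replicate also reaching 60%; inconclusive = only one of the two criteria is met; inactive = mean below 60% and not all replicates reaching 60%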;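 also: luciferase light reporting Pax8 driven TPO promoter activity; plate controls were median of neutral control wells for no effect and mitoxantrone controls for full effect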
HIV Env fusion – blocks HIV Env-driven cell-cell fusion | HeLa-JRFL Env/CEM21 cell fusion, luciferase | inhibition, % at 12.3 µM | actives 1.1% (n = 360,000) | AID 651610;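 active = mean replicate inhibition score of at least 50 and every replicate individually at or above 50; inconclusive = only one of the two criteria met; inactive = mean below 50 and not all replicates reaching 50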;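 also: 0% = plate neutral controls and 100% = maraviroc near 300 nM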
Glyco luc inh – blocks N-linked glycosylation in D54 reporter cells | AID 588692 | D54 ERlucT glycosylation luciferase reporter, 24 h; percent of 100 nM tunicamycin response | actives 0.23% (n = 360,000) | reporter increase, % at 12.5 µM;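 active = mean luciferase reporter signal, scaled so untreated is 0 and the glycosylation-blocking control 100, at or above a set limit in every replicate; inconclusive = mean reaches the limit but not every replicate does; inactive = mean below the limit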;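 also: luciferase carries N-glycosylation sites so blocking glycosylation raises the light; 0% = median of neutral control wells and 100% = median of 100 nM tunicamycin wells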
* hit, by the source's call; i = inactive; ? = inconclusive; · = no result given; [ ] = another dose, or the depositor's remark.

SMILES	AF4-AF9 inh	FN deposit inh	EWS-Fli inh	PAX8 reporter	HIV Env fusion	Glyco luc inh
COc1ccc(OC)c2c1C(=O)C(Cl)=C(Cl)C2=O	-8	60*	45	100*	94*	-3
Cc1ccc2nc(N/N=C/c3ccco3)cc(C)c2c1	7	11	-48	-123	-195	7
C[C@@H]1CN([C@@H](C)CO)C(=O)c2cc(NC(=O)Nc3ccc4c(c3)OCO4)ccc2O[C@@H](C)CCCCO[C@@H]1CN(C)Cc1ccc2c(c1)OCO2	4	2	2	13	-75[16.7 µM]	·
CCCC(=O)NC(c1cccs1)c1cc(Cl)c2cccnc2c1O (stereo not given)	0	12	2	50	74*	0
CO[C@@H]1CC[C@H]2CCN(C)C(=O)CCCN(C)C(=O)c3cccc(C#N)c3OC[C@H]1O2	2	4	-8	1	-34[16.7 µM]	·
O=C(c1ccccc1)c1ccc(OCC(O)CN2CCN(S(=O)(=O)N3CCCCC3)CC2)cc1 (stereo not given)	·	·	·	·	60*	-2
COc1cc(-c2nnc(COC(=O)C3c4ccccc4Oc4ccccc43)o2)cc(OC)c1OC	·	-1	·	·	-57	0
Cc1ccnc(NC(=O)c2cccc(S(=O)(=O)N3CCN(c4ccccc4)CC3)c2)c1	-12	-2	34	-42	-35	-16
Cc1ccc(Cl)cc1NC(=S)N/N=C/c1cccc2ccccc12	5	-5	53*	15	-30	15
O=C(/C=C/c1cccc([N+](=O)[O-])c1)NCCSCc1c(Cl)cccc1Cl	-3	-4	-5	1	·	0
Cc1ccc2c(c1)N(CCCC(=O)NCCCN1CCCC1=O)C(=O)CO2	49*	-5	3	2	4	3
COc1ccc(S(=O)(=O)N(C)C[C@@H]2OCCCC[C@H](C)Oc3ccc(NC(=O)NC4CCCCC4)cc3C(=O)N([C@@H](C)CO)C[C@@H]2C)cc1	2	9	13	66*	27[16.7 µM]	·
COc1ccc(CN(C)C[C@@H]2Oc3ccc(NS(=O)(=O)c4cn(C)cn4)cc3C(=O)N([C@H](C)CO)C[C@H]2C)cc1	-1	·	4	-3	·	·
CCCCCCC(=O)N(O)C1CC(=O)N(c2ccc(Cl)cc2)C1=O (stereo not given)	-2	-2	10	0	7	61*
COc1ccc(N2CCN(C(=O)CN3CCN(c4nc(-c5ccc(F)cc5)cs4)CC3)CC2)cc1	27*	-4	7	2	32	-1
CC1(C)C2CCC1(C)C(OC(=O)c1ccccc1C(=O)O)C2 (stereo not given)	-8	-8	13	-4	1	2
COc1ccc(NC(=O)Nc2ccc3c(c2)C(=O)N([C@H](C)CO)C[C@H](C)[C@H](CN(C)Cc2ccc(C(F)(F)F)cc2)OCCCC[C@@H](C)O3)cc1	0	-8	-1	50	-108[16.7 µM]	·
c1ccc(CNc2ncnc3c2cnn3-c2ccccc2)cc1	·	-3	·	·	-10	26*
O=C(CC1CC1)N1CC(=O)N2[C@H](CO)[C@H](c3ccc(C#Cc4ccccc4)cc3)[C@H]2C1	-2	·	4	·	·	·
C[C@@H]1CN([C@@H](C)CO)C(=O)c2cc(NS(=O)(=O)c3cccs3)ccc2O[C@@H](C)CCCCO[C@H]1CN(C)C(=O)c1ccccc1	-1	-6	7	7	14[16.7 µM]	·
Cc1cc(C)c(C(=O)/C=C/c2ccc3c(c2)OCO3)c(=O)[nH]1	-3	·	-2	-2	1	-1
Cc1ccccc1NC1=C/C(=N\S(=O)(=O)c2cccs2)c2ccccc2C1=O	·	52*	·	110*	121*	-23
C[C@@H]1CCCCO[C@@H](CN(C)Cc2ccc(C(F)(F)F)cc2)[C@H](C)CN([C@@H](C)CO)C(=O)c2cc(NC(=O)c3ccccc3)ccc2O1	-1	·	13	32	56*[16.7 µM]	·
C[C@@H]1CCCCO[C@H](CN(C)C(=O)Nc2ccc(C(F)(F)F)cc2)[C@@H](C)CN([C@@H](C)CO)C(=O)c2cc(NS(=O)(=O)c3ccc(F)cc3)ccc2O1	2	4	-10	85*	7[16.7 µM]	·
C[C@@H]1CN([C@H](C)CO)C(=O)c2cc(N(C)C)ccc2O[C@H]1CN(C)Cc1ccccc1	-4	·	-5	-8	0[16.7 µM]	·
SMILES	AF4-AF9 inh	FN deposit inh	EWS-Fli inh	PAX8 reporter	HIV Env fusion	Glyco luc inh
Cc1ccc2nc(SCC(=O)N(CC(C)C)c3c(N)n(Cc4ccccc4)c(=O)[nH]c3=O)[nH]c2c1	27*	-6	3	24	-3	0
COc1cc(-c2nc3ccccc3s2)ccc1O	·	0	·	·	-130	2
COc1ccc2c(c1)[C@H]1[C@H](CO2)[C@H](c2ccccc2)[C@]2(C)C(=O)Nc3ccc(C)cc3C(=O)N12	1	-13	25	-6	-15	58*
C[C@H]1CN([C@@H](C)CO)C(=O)Cc2cc(NC(=O)Cc3ccccc3)ccc2O[C@H]1CN(C)S(=O)(=O)c1ccccc1	1	·	1	-1	73*[16.7 µM]	·
COc1cccc2c1C(=O)c1c(O)c3c(c(O)c1C2=O)C[C@@](O)(C(C)=O)C[C@@H]3O[C@H]1C[C@H](N)[C@H](O)[C@H](C)O1	31*	-7	70*	114*	·	-13
Cc1cc(C)c(Cn2c(=O)n(CCCC(=O)NCc3ccco3)c(=O)c3sccc32)c(C)c1	·	34*	·	·	-467	-1
COc1ccc(-c2cc(C(=O)Nc3cccc(S(=O)(=O)NCc4ccco4)c3)c3ccccc3n2)cc1OC	0	14	2	70*	-8	0
CO[C@H]1CN(C)C(=O)c2ccc(NC(=O)c3cc(C)on3)cc2OC[C@H](C)N(CC2CC2)C[C@H]1C	-1	0	-4	-3	·	·
Cc1ccc(C(=O)OCn2ncc(Cl)c(Cl)c2=O)cc1	·	17*	·	·	i	-24
